Reference: ChEMBL document CHEMBL5226332, “Amino-Substituted 3-Aryl- and 3-Heteroarylquinolines as Potential Antileishmanial Agents” (J Med Chem, 2021)

Columns and labels:
Assay type in all cases: ADME, organism-based
Conditions in all cases: in vivo
[1] = Cmax in BALB/c mouse at 10 mg/kg, iv measured after 24 hrs by LC/MS analysis; design: time 24 hrs, dose 10 mg/kg, route iv
In short: (§1)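 Mice given one 10 mg/kg dose by IV, oral or IP route; parent and monomethyl metabolite measured in plasma. Oral dose given in 10/10/40/39 EtOH/PG/PEG400/PBS (pH 7.4) plus 1% w/v HβCD. Vd is steady-state for IV and apparent for the other routes.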

[2] = AUC in BALB/c mouse at 10 mg/kg, iv measured after 24 hrs by LC/MS analysis; design: dose 10 mg/kg, time 24 hrs, route iv; in short: as §1
[3] = Volume of distribution in BALB/c mouse at 10 mg/kg, iv measured after 24 hrs by LC/MS analysis; in short: as §1
[4] = Cmax in BALB/c mouse at 10 mg/kg, po measured after 24 hrs by LC/MS analysis; design: dose 10 mg/kg, time 24 hrs, route po; in short: as §1
[5] = Tmax in BALB/c mouse at 10 mg/kg, po measured after 24 hrs by LC/MS analysis; in short: as §1
[6] = AUC in BALB/c mouse at 10 mg/kg, po measured after 24 hrs by LC/MS analysis; design: time 24 hrs, dose 10 mg/kg, route po; in short: as §1
[7] = Cmax in BALB/c mouse at 10 mg/kg, ip measured after 24 hrs by LC/MS analysis; design: dose 10 mg/kg, time 24 hrs, route ip; in short: as §1
[8] = AUC in BALB/c mouse at 10 mg/kg, ip measured after 24 hrs by LC/MS analysis; design: dose 10 mg/kg, time 24 hrs, route ip; in short: as §1

| SMILES | Cmax [1] | AUC [2] | Vd [3] | Cmax [4] | Tmax [5] | AUC [6] | Cmax [7] | AUC [8] |
| --- | --- | --- | --- | --- | --- | --- | --- | --- |
| CN(C)c1ccc2cc(-c3cc(Cl)cc(Cl)c3)c(N)nc2c1 | 741 nM | 3.91 µM·h | 25.9 L/kg |  |  |  |  |  |
| CN(C)c1ccc2cc(-c3cn(C)c4ccccc34)c(N)nc2c1 | 2840 nM | 5.95 µM·h | 9.88 L/kg | 1000 nM | 6 min | 0.921 µM·h | 3170 nM | 3.81 µM·h |
